Laboratory results as given in the RNAGym collection of RNA variant scans (doi:10.1126/science.aae0568).
Fewer inactive variants are shown than the library holds.

B1: tRNA (parent)
chain: GUUCCGUUGGCGUAAUGGUAACGCGUCUCCCUCCUAAGGAGAAGACUGCGGGUUCGAGUCCCGUACGGAACG

Variants of: B1
Test: yeast fitness relative to wild type (ratio to wild type); higher = fitter; tRNA-Arg(CCU), competitive growth, 37 C, YPD
Method in brief: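 Start and end populations of a pooled competition were compared by 100-nucleotide paired-end sequencing of gene amplicons. The Saccharomyces cerevisiae strains carried tRNA-Arg(CCU) gene variants at the native genomic locus, synthesised with a 3% per-site mutation rate at 69 sites, and competed in YPD at 37°C for 24 hours in six parallel replicates. Darwinian fitness relative to wild type was based on the change in genotype frequencies. Genotypes required ≥ 100 starting reads, and estimates < 0.5 were set to 0.5.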

Variant | yeast fitness
GUUCCGUUGGCGUAAUGGUAACGCGUCCCCCUCCUAAGGAGAAGACUGCGAGUUCGAGUCCCGUACGGAACG [U28C G51A] | 0.773
GUUCCGUUGGCGUAAUGGUAACGCGUCGCCGUCCUAAGGAGAAGACUGCGGGUUCGAGACGCGUACGGAACG [U28G C31G U59A C61G] | ≤ 0.5
GUUCCGUUGGCGUAAUGGUAACGCGUCCCCCUCCUAAGGAGAAGACUACGGGUUCGAGUCCCGUACGGAACG [U28C G48A] | 0.866
GUUCCGUUGGCGUAAUGGUAACGCGUCCCCCUCCUAAGGAGAAGACUCCGGGCUCGAGUCCCGUACGGAACG [U28C G48C U53C] | 0.553
GUUCCGUUGGCGUAAUGGUAACGCGUCCCCCUCCUAAGGAGAAGACCGCGGGUUCGAGUCCCGUACGGAACG [U28C U47C] | 0.915
GUUCCGUUGGCGUAAUGGUAACGCGUCCCCCUCCUAAGGAGAAGACUGCGGGUUCGAAUCCCGUACGGAACG [U28C G58A] | 0.937
GUUCCGUUGGCGUAAUGGUAACGCGUCGCCCUCGUAAGGAGAACACUGCGGGUUCGAGUCCCGGACGGAACG [U28G C34G G44C U64G] | ≤ 0.5
GUUCCGUUGGCGUAAUGGUAACGCGUCGCCCUCCUAAGGAGAAGACUGCGGGUUCGCGUCCCGUCCGGAACG [U28G A57C A65C] | ≤ 0.5
GUUCCGUUGGCGUAAUGGUAACGCGUCGCCCUCCUGAGGAGAAGACUGCGGGUUCGAGUCCCGUAUGGAACG [U28G A36G C66U] | 0.582
GUUCCGUUGGCGUAAUGGUAACGCGUCGGCCUCCUAAGGAGAAGACUGCGGGUUCGAGUCCCGUACGGAACG [U28G C29G] | 0.608
GUUCCGUUGGCGUAAUGGUAACGCGUCGACCUCCUAAGGAGAAGACUGCGGGUUCGAGUCCCGUACGGAACG [U28G C29A] | ≤ 0.5
GUUCCGUUGGCGUAAUGGUAACGCGUCGCCCUCCUACGGAGAAGACUGCGGGUUUGAGUCCCGUACGGAACG [U28G A37C C55U] | ≤ 0.5
GUUCCGUUGGCGUAAUGGUAACGCGUCGCGCUCCUAAGGCGUAGACUGCGGGUUCGAGUCCCGUACGGAACG [U28G C30G A40C A42U] | ≤ 0.5
GUUCCGUUGGCGUAAUGGUAACGCGUCCCCCUCCUAAGGAGAAGACAGCGGGUUCGAGUCGCGUACCGAACG [U28C U47A C61G G67C] | ≤ 0.5
GUUCCGUUGGCGUAAUGGUAACGCGUCGCGCUCCUAAGGAGAAGACUGCGGGAUCGAGUCUCGUACGGAACG [U28G C30G U53A C61U] | ≤ 0.5
GUUCCGUUGGCGUAAUGGUAACGCGUCGCCUUCCUAAGGAGAAGACUGCGGGUUCGAGUCCCGUACGAAACG [U28G C31U G68A] | ≤ 0.5
GUUCCGUUGGCGUAAUGGUAACGCGUCGCCUUCCUAAGGAGAAGACUGCGGGUUCGAGUCCCGUACGGAUCG [U28G C31U A70U] | 0.543
GUUCCGUUGGCGUAAUGGUAACGCGUCGCCCUCCUAAGGAGAAGAUUGCGGGUUCGAGUACCGUACGGAACG [U28G C46U C60A] | ≤ 0.5
GUUCCGUUGGCGUAAUGGUAACGCGUCCCCCUCCUAAGGAGAAGACCGCGGGUUCGAAUCCCGUACGGAACG [U28C U47C G58A] | 1.07

Variant | yeast fitness
GUUCCGUUGGCGUAAUGGUAACGCGUCCCCCUCCUAAGGAGAAGACCGCGGGUUCGAGACCCGUAAGGAACG [U28C U47C U59A C66A] | ≤ 0.5
GUUCCGUUGGCGUAAUGGUAACGCGUCGCCUUCCUAAGGAGAAGACUGCGGGUUCGAGUCCCGUAUGGAACG [U28G C31U C66U] | ≤ 0.5
GUUCCGUUGGCGUAAUGGUAACGCGUCCCCCUCCCAAGGAGAAGACUGCGGGUUCGAGUCCCGUACGGAACG [U28C U35C] | 0.751
GUUCCGUUGGCGUAAUGGUAACGCGUCGCGCUCCUAAGGAGAAGACUGUGGGUUCGAGUCCCGCACGGAACG [U28G C30G C49U U64C] | ≤ 0.5
GUUCCGUUGGCGUAAUGGUAACGCGUCGCCCUCCUAGGGAGAAGACUGCCGGUUCGAGUCCCGUACGGAACG [U28G A37G G50C] | 0.528
GUUCCGUUGGCGUAAUGGUAACGCGUCGCCCUCCUAAGGAGAAGACUGCGGGUUUGAGUCCCGUACCGAACG [U28G C55U G67C] | ≤ 0.5
GUUCCGUUGGCGUAAUGGUAACGCGUCGCCCUCCUACGGAGAAGACUGCGGGUUUGAGUCCCGUUCGGAACG [U28G A37C C55U A65U] | ≤ 0.5
GUUCCGUUGGCGUAAUGGUAACGCGUCGCACUCCUAAGGAGAAGACUGCGGGUUCGAGUCCCGUACGGAACG [U28G C30A] | 0.645
GUUCCGUUGGCGUAAUGGUAACGCGUCGCCCUCUUAAAGAGAAGACUGCGGGUUCGAGUCCCGUACGGAACG [U28G C34U G38A] | ≤ 0.5
GUUCCGUUGGCGUAAUGGUAACGCGUCCCCCUCCUAAGGAGAAGACUGCGGGUUCGAGUCCCGUACAGAACG [U28C G67A] | 0.652
GUUCCGUUGGCGUAAUGGUAACGCGUCCCCCUCCUAAGGAGAAGACUGCGGGUUCGAGCCCCGUACAGAACG [U28C U59C G67A] | 0.532
GUUCCGUUGGCGUAAUGGUAACGCGUCCCCCUCCUAAGGAGAAGACUACGGGUUCGAGUCGCGUACGGAACG [U28C G48A C61G] | 0.548
GUUCCGUUGGCGUAAUGGUAACGCGUCCCCCUCCUAAGGAGAAGACUGCGGGUUCGAGUCCCGUACGAAACG [U28C G68A] | 0.839
GUUCCGUUGGCGUAAUGGUAACGCGUCGCCCUCCUAAGGAGAAGACUGCGGGUUCGAGUCCCGUACGGAACG [U28G] | 0.957
GUUCCGUUGGCGUAAUGGUAACGCGUCGCCCUGCUAAGGAGAAGCCUGCGGGUUCGAGUCCCGUACGGAACG [U28G C33G A45C] | 0.607
GUUCCGUUGGCGUAAUGGUAACGCGUCGCCCUCCUCACGAGAAGACUGUGGGUUCGAGUCCCGUACGGAACG [U28G A36C G38C C49U] | ≤ 0.5
GUUCCGUUGGCGUAAUGGUAACGCGUCGCCCUCAUAAGGAGAAGACUGCGGGUUCGAGUCCCGUACGGAACG [U28G C34A] | 0.568
GUUCCGUUGGCGUAAUGGUAACGCGUCCCCCUCCUAAGGAGAAGACUGCGGGUUCGAGUCCCGAACGGAACG [U28C U64A] | 0.622
GUUCCGUUGGCGUAAUGGUAACGCGUCGCCCUCCUGAGGAGAAGGCUGCGGGUUCGAGUCCCGUACGGAACG [U28G A36G A45G] | 0.718
